# Results: ChEMBL document CHEMBL4513216, “Probing the Open Global Health Chemical Diversity Library for Multistage-Active Starting Points for Next-Generation Antimalarials” (ACS Infect Dis, 2020)
# Assay: Toxicity liver stage against HepG2, at 10uM
# Assay type: cell-based
# Set-up: test concentration 10 uM, cell line HepG2-A16-CD81EGFP
# Settings: human, HepG2-A16-CD81EGFP cells; read-out: INHIBITION
# Summary of the method: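 Uninfected HepG2-A16-CD81EGFP cells, 3 × 10^3 per well, 1536-well, plated on prespotted compound at 10 μM final, parasite-free screening media added to match infected plates; puromycin 10 μM positive, DMSO 0.5% negative; run in parallel with 48 h PbLuc assay at 37 °C, 5% CO2; viability by CellTiter-Glo luminescence, normalized to controls.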
row,SMILES,cytotoxicity at 10 µM [%]
1,C1CCC(OCCN2CCN(CCOC3CCCCC3)CC2)CC1,-0.434
2,Cc1ccc(CNC[C@H]2Cn3cc(-c4ccccc4)nc3CO2)cc1,-9.43
3,Cn1cnnc1S(=O)(=O)C1CCN(S(=O)(=O)c2ccc(Cl)s2)CC1,-4.72
4,CC(C)N(C)Cc1nnc2n1CCCN(C(=O)C1CCCO1)C2 (centres undefined),19
5,CC(=O)NCc1noc2c1CN(Cc1cnn(C)c1)CC2,-1.71
6,Cc1cc(C)cc(CN2C[C@@H]3OCCN(S(=O)(=O)N(C)C)[C@@H]3C2)c1,8.28
7,O=C(NC1CC1)N1CCc2ccc(=O)n(Cc3ccncc3)c2CC1,-0.972
8,CCC(CC)C(=O)N1CCN(C)c2ncccc2C1,-3
9,COC(=O)c1c(Cl)c(C2CC2)nc2onc(C)c12,10.1
10,c1cc(NC2CC3(CCN(Cc4cscn4)C3)C2)ncn1 (centres undefined),-2.28
11,COc1cc([C@@H]2N[C@H](c3nccs3)Cc3ccsc32)cc(OC)c1OC,8.71
12,Cc1csc2c(C3CCN(CCCOc4ccccc4)CC3)nc(C)n12,1.63
13,CNC(=O)C1CN(C(C)C)CCN1c1ncccn1 (centres undefined),1.22
14,Cc1ncc(CN2CCc3c(nc4cc(C5CC5)nn4c3O)C2)n1C,6.62
15,c1ncc(CN2CC(Cc3nccc4cc[nH]c34)C2)cn1,-1.06
16,CC(C)CNC(=O)C1(Cc2ccccc2-c2ccccc2)CCNC1 (centres undefined),-17.8
17,Cn1ccnc1C(=O)N1CCOC(Cc2ccc(Cl)cc2)C1 (centres undefined),9.23
18,Cn1nc(C2CCN(C(=O)c3cccs3)CC2)c2cccnc21,-8.72
19,Cc1cc(-c2cnc(N3CCSCC3)nc2-c2ccc(C)s2)on1,-2.5
20,O=C(c1cnco1)N1C[C@@H]2CC[C@H](Oc3cccc(F)c3)[C@@H]2C1,-6.18
21,N#Cc1ccccc1OCCN1CCCCC1C(=O)N1CCOCC1 (centres undefined),-45.6
22,CCCN1CCC(N(C)C(=O)c2cc(C)nc3cc(F)ccc23)CC1,0.906

row,SMILES,cytotoxicity at 10 µM [%]
1,Cc1ccc(CCCC(=O)N2CCC(=O)Nc3cccnc32)s1,-60.7
2,Cc1ncsc1CCN(C)Cc1ccc(Br)o1,-43
3,COCC(C)NC(=O)CN1CCC2(CC1)OCCO2 (centres undefined),7.3
4,Cc1noc(C)c1CCC(=O)N1CCCCC1CNS(C)(=O)=O (centres undefined),8.71
5,Cc1noc(CN(Cc2cccs2)C2CC2)n1,-0.243
6,CCOc1nnc(CN(C)C2CCCN(c3ccc(C)nn3)C2)s1 (centres undefined),13.2
7,O=C(CCc1ccc(Cl)cc1)NC1CCN(c2cccc(F)c2)CC1,-5.99
8,CC(C)OCCCNC(=O)c1cccnc1N1CCOCC1,10.5
9,CCN(C(c1cccnc1)c1cc(C)cc(C)c1)S(C)(=O)=O (centres undefined),2.88
10,COc1ccc2cc(CN(C)C(C)c3nc(C4CC4)no3)ccc2c1 (centres undefined),3.18
11,CN(CC(=O)NCC(F)(F)F)Cc1nc2c(s1)CCCC2,19
12,CN1CCC(NC(=O)Cc2csc(C(C)(C)C)n2)CC1,-2.37
13,Cc1ccc(CNC(=O)c2c[nH]nc2NC(=O)C2CCC2)cc1,2.05
14,O=C(O)c1cccn1-c1ccc2c(c1)OCCO2,-7.48
15,CN(CC1CC1)S(=O)(=O)c1ccc(C(F)(F)F)cc1C#N,2.95
16,CN1CCN(c2ncc(CNCCCc3cccc(F)c3)cn2)CC1,-13.2
17,CCOc1ccc(Cl)cc1NC(=O)N1CCC(n2cncn2)CC1,4.93
18,CC(C)c1nc(CNC2CCN(C(=O)OC(C)(C)C)CC2)cs1,-1.72
19,CC(=O)N1CCC(NC(=O)NCc2ncc(-c3ccccc3)o2)CC1,-44.7
20,Nc1cc2c(nn1)CCN(C(=O)c1csc(-c3ccccc3)n1)C2,-12.4
21,O=C(C(CNCc1ccsc1)c1ccccc1)N1CCOCC1 (centres undefined),-7.32
22,Cc1cc(C)nc(N2CCN(C(=O)c3cc(Cl)c[nH]3)CC2)n1,-4

row,SMILES,cytotoxicity at 10 µM [%]
1,CCN(CC)c1ccc(NS(=O)(=O)c2cncc(F)c2)cn1,-8.37
2,Cc1cc(C(=O)NC2CCc3c(ccc(=O)n3CCN(C)C)C2)no1 (centres undefined),-0.58
3,Cc1ccccc1C(=O)N1CC[C@@H]2CN(c3ncccn3)CCO[C@@H]2C1,-72.4
4,CCOCC1CN(CC2CC2)Cc2cnn(C)c21 (centres undefined),-90.4
5,CN(Cc1cccnc1)CC1CNCc2nccn2C1 (centres undefined),-77.2
6,CCS(=O)(=O)N1CCn2cc(CN(C)Cc3ccco3)nc2C1,-74.4
7,COCCC(=O)N1CC2(CCN(Cc3ccncc3)CC2)C1,-66.6
8,C[C@H]1CN(C(=O)c2cscn2)C[C@@]12CCN(c1ccsc1)C2=O,-80.7
9,OCCNc1cc(-c2ccccc2)ncn1,-7.94
10,OCCNc1cc(-c2ccncc2)ncn1,-7.88
11,O=S(=O)(NCc1ccccc1)Nc1cccc(Cn2cncn2)c1,5.91
12,CCc1cc(NC(CCO)c2ccc(OC)cc2)n2nccc2n1 (centres undefined),-30.4
13,Cc1ncsc1-c1nc(Cc2cccs2)nn1C1CCN(C)CC1,-4.51
14,CCOC(=O)N1CCN(c2nc(C)ncc2CC)CC1,-61.2
15,Cc1nnsc1C(=O)N1CCN(C(=O)C2CCC2)[C@@H]2CS(=O)(=O)C[C@@H]21,-2
16,Cc1ccc(C)c2c(C)c(C(=O)NCCCn3ccnn3)[nH]c12,-0.84
17,Cc1ccc(N2CCCC(c3[nH]ncc3Cc3ccccc3)C2)nn1 (centres undefined),10.4
18,Cn1ccnc1CN1CCN(Cc2ccccc2)[C@@H]2CS(=O)(=O)C[C@@H]21,-3.41
19,Cc1ccc([C@@H]2CN(C(=O)c3ccsc3)C[C@H]2NC(=O)C2CC2)cc1,2.93
20,O=C(O)c1cc(C2=CCCCC2)cc(S(=O)(=O)NCc2ccccn2)c1,-46.6
21,CCN(C)Cc1n[nH]c(=O)n1-c1ccc(C)c(C)c1,6.27
22,CCC(CO)N(Cc1ccccn1)Cc1ccc(-c2ccn[nH]2)s1 (centres undefined),2.66

row,SMILES,cytotoxicity at 10 µM [%]
1,CC(C)C(C)N(Cc1cnc2ccccc2n1)Cc1ccco1 (centres undefined),14.7
2,CCc1cnc(C)nc1N1CCC(Cc2cccc(C(=O)O)c2)C1 (centres undefined),2.42
3,CCCc1nc(C)cc(N2CCNC(C(=O)NC3CC3)C2)n1 (centres undefined),-56.5
4,Cc1nccnc1N1C[C@H]2CN(C3CCOCC3)C[C@@]2(C(=O)O)C1,-6.93
5,CCn1c(CC2CCN(C(=O)C3CNCCO3)CC2)nn(C)c1=O (centres undefined),2.14
6,CCc1[nH]c2c(CNc3cncc(C(=O)N(C)C)n3)cc(F)cc2c1C,3.86
7,COc1ccc(F)c(CN2CCCC3(CCN(S(C)(=O)=O)C3)C2)c1 (centres undefined),-2.93
8,COc1cccc(N2CCC(N3C[C@@H](NC(C)=O)[C@H](C(C)C)C3)CC2)c1,-9.98
9,N[C@H]1CN(Cc2cnc(N3CCCC3)nc2)C[C@@H]1C1CC1,-45.5
10,Cc1ccc(C(=O)Nc2ccc(OC3CCN(C)CC3)cc2)c(C)c1,7.48
11,COc1nccnc1N1CCN(Cc2ccc3c(c2)OCO3)C(=O)C1,-1.65
12,O=C(O)C(c1ccc2c(c1)OCCO2)N1CCCC1 (centres undefined),-5.38
13,CC(C)N(C)C(=O)CN1CCCC(c2ccc(C(=O)O)cc2)C1 (centres undefined),-7.74
14,O=C1CC2(CCN(CC3CCOC3)CC2)CN1Cc1cc(F)cc(F)c1 (centres undefined),-18.9
15,CN(c1ccc(C(=O)NCCCN2CCOCC2)c(Cl)c1)S(C)(=O)=O,-11.2
16,O=C(O)c1cc(-c2cccs2)nc2c(Cl)cnn12,-8.33
17,Cc1nc(CN(C)C2CCCN(c3cccnn3)C2)nc2ccccc12 (centres undefined),-0.164
18,Cn1ncc2c(=O)[nH]c(CN(Cc3ccco3)C3CC3)nc21,-9.8
19,Cc1ccc(NC2CCN(C(=O)c3ccc(F)c(C)c3)CC2)nn1,2.37
20,Cc1nccn1C1CCCN(C(=O)c2ccc3c(c2)OCCCO3)C1 (centres undefined),-12.9
21,CCn1c(CN2CCN(CCOC)CC2)nc2c(F)cccc21,-9.86
22,Cc1nc(C)n(CC2CCCN2Cc2nc(-c3ccsc3)no2)n1 (centres undefined),-9.8

row,SMILES,cytotoxicity at 10 µM [%]
1,CC(C(=O)NCc1ccc(-n2cncn2)nc1)S(C)(=O)=O (centres undefined),7.41
2,Cc1ccc(CN(C)Cc2nc3c(cnn3C)c(=O)[nH]2)c(C)c1,0.403
3,O=C(c1cccn1Cc1cccs1)N1CCN(C(=O)C2CC2)CC1,-6.59
4,N#CCCN(C(=O)CN1CCCC1c1ccsc1)c1ccccc1F (centres undefined),-5.8
5,CSc1ncccc1C(=O)NCc1ccc(CS(=O)(=O)NC(C)C)cc1,4.4
6,Cc1cc(C)n(C2CCCN(C(=O)CCCNc3ncccn3)C2)n1 (centres undefined),5.15
7,Cc1ccc(NC2CCN(C(=O)Cc3cccc(F)c3)CC2)nn1,-5.23
8,CSCC[C@H](N)c1nnc(SCC(=O)Nc2ccc(Br)cc2)o1,-2.15
9,Cc1ncc(CN2Cc3ccccc3OC3(CCC(CO)CC3)C2)cn1 (centres undefined),0.179
10,COc1cccc(CN2CCC3(CCN(c4ncc(F)cn4)CC3)C2)c1,-0.664
11,COCCN1CCC2(COCCN(Cc3ccc4c(c3)OCO4)C2)C1 (centres undefined),-0.234
12,Cc1noc(C)c1CN1CC[C@H]2OCC[C@@]2(C(=O)N2CCOCC2)C1,-77.2
13,CCN(CC)c1ccc2ccc(C(=O)N(CCOC)CCOC)cn12,1.15
14,O=C(NCC1CC1)[C@@H]1CCO[C@@H]2CCN(CCc3ccccc3)C[C@H]21,1.14
15,COc1cccc(CN2CCC3(COCc4cnc(N(C)C)nc43)C2)c1 (centres undefined),11.2
16,Cn1nc(Cn2ccnc2)c2c1CN(C(=O)c1ccoc1)C2,-58.9
17,Cc1ccc(NC2COC3(CCN(CC(C)C)CC3)C2)nn1 (centres undefined),-1
18,Cc1ccc(CN2C[C@@H]3CCCO[C@@H]3[C@H](NS(C)(=O)=O)C2)o1,5.16
19,Cc1noc(C)c1CN1CCc2c(CNc3nccs3)n[nH]c2C1,5.28
20,CN(C)CC(=O)N1CCC2(CC1)CN(c1ccsc1)C(=O)CO2,10.1
21,O=C(NCCN1CCOCC1)c1ccn(-c2ccc3ccccn23)n1,-0.735
